# The list is not random: actives were taken first. Their share in the collection is about 2.9%.
# SENP8 block-1: inhibitors of human SENP8 protease | Q96LD8 | recombinant SENP8, Nedd8 substrate fluorescence | inhibition, % at 20 µM | 0.64% of 360,000 active; in the data active = inhibition mostly above about 40%, no sharp cut-off; inactive = mostly below about 27%
# Target sequence (Q96LD8 whole entry, looked up): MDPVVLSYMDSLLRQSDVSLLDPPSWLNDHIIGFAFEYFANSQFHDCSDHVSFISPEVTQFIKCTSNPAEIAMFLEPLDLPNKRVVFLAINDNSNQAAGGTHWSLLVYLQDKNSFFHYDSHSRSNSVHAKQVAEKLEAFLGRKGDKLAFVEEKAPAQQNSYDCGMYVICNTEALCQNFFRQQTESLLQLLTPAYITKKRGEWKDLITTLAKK
# SENP6 inh: SENP6 protease inhibition; inhibition, % at 10 µM; 1.8% of 330,000 active; Recombinant SENP6 catalytic domain, aminoluciferin luminescence; Q9GZR1; AID 2599;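 active = inhibition above about 50% at the single tested dose, limit read from the data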;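 note: plate controls were DMSO wells with enzyme for no effect and DMSO wells lacking enzyme for full effect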
# SENP7 inh: blocks the human protease SENP7 | recombinant SENP7, Z-RLRGG-aminoluciferin luminescence, 40 min | AID 434973 | 1.5% of 330,000 active | Q9BQF6 | inhibition, % at 5 µM;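 active = inhibition above about 50% at the single test dose, limit read from the data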;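 note: plate controls were DMSO with enzyme for no effect and no enzyme buffer wells for full effect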
# SENP8 block-2: inhibitors of human SENP8 protease; 1.2% of 330,000 active; Q96LD8; purified SENP8, Z-RLRGG-aminoluciferin cleavage, luminescence; AID 2540; inhibition, % at 10 µM; in the data active = inhibition above about 50%
# HSP90 refold inh: inhibitors of HSP90 luciferase refolding in rabbit reticulocyte lysate; 0.91% of 290,000 active; luciferase refolding luminescence, 3 h; inhibition, % at 5.6 µM;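 active = inhibition above the screen-wide mean plus 3 SD, computed separately per campaign, cut at about 16% in these data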;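 note: 0% = DMSO wells and 100% = 60 µM geldanamycin wells; inhibitors lower the luminescence because luciferase stays unfolded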
# SENP1 FRET inh: inhibitors of human SENP1 SUMO protease catalytic domain. 0.21% of 360,000 active. recombinant SENP1 catalytic domain, CyPet-SUMO1-YPet FRET cleavage. inhibition, % at 10 µM. AID 624204;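 active = inhibition at least 30% at 10 µM, raw YFP signal under a set limit, fluorescence ratio 0.5 to 1.5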;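 note: 0% = enzyme with DMSO and 100% = no enzyme wells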
# Target sequence (Q9P0U3 419-644 limits assumed): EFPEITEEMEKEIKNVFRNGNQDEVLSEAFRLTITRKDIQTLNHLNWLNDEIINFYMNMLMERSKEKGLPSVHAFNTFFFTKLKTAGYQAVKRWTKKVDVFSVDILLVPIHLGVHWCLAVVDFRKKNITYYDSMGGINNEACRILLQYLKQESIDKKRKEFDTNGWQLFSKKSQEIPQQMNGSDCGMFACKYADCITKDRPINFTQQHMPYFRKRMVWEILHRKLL
#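 Assay system – human recombinant His6-tagged SENP1 catalytic domain enzyme · Input – SENP1 enzyme, 20 pM final · Buffer or medium – Tris pH 8 buffer plus EDTA, NaCl, BME, BSA, NP40, catalase · Schedule – 50 min reaction at room temperature · Technique – FRET read of cyan and yellow fluorescence · Control set – no-enzyme wells low, DMSO-plus-enzyme wells high control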
# * hit, by the source's call; i = inactive; nt = not tested or not shown.
SMILES,SENP8 block-1,SENP6 inh,SENP7 inh,SENP8 block-2,HSP90 refold inh,SENP1 FRET inh
O=C(Nc1ccncc1)c1cccc(S(=O)(=O)N2CCc3ccccc32)c1,8,-18,-1,-4,nt,0
COc1cc(N=Nc2ccc(Br)cc2)cc(C=O)c1O,44*,nt,nt,nt,nt,10
O=C(Nc1ccc(N2CCOCC2)cc1)c1csc([C@H]2C[C@H](O)[C@@H](CO)O2)n1,13,nt,nt,nt,nt,2
CC(=O)N1C(=O)/C(=C2\SC(=S)N(c3c(C)n(C)n(-c4ccccc4)c3=O)C2=O)c2ccccc21,81*,nt,nt,nt,1,1
O=C(/C=C/c1c(F)cccc1Cl)Nc1nc2ccccc2[nH]1,6,-27,69*,-28,2,-2
Cc1nnc(NCc2ccco2)s1,19,5,11,-2,1,3
Cc1cc(C)c2[nH]c(C(=O)Nc3ccc(F)cc3Br)cc2c1,-108,5,-3,-1,9,-37
Nc1ccc(O)c2c1C(=O)c1ccccc1C2=O,65*,4,3,5,2,-14
CCOC(=O)C1CCN(C(=O)c2c(C)oc3c2C(=O)c2ccccc2C3=O)CC1,60*,47,22,15,6,6
O=[N+]([O-])c1ccccc1NCCOc1ccccc1,16,82*,73*,60*,0,1
CCOC(=O)C1CCN(C2=C(NS(=O)(=O)c3ccc(Cl)cc3)C(=O)c3ccccc3C2=O)CC1,49*,22,11,15,-2,2
CCOC(=O)C1(C)CCCCCN1C(=O)c1ccc(C(=O)OC)cc1 (centres undefined),20,nt,nt,nt,nt,2
O=C1CCCC/C1=C\Nc1ccc(C(=O)O)c(O)c1,-7,62*,22,36,-3,-2
COc1ccc(-c2nc(-c3ccncc3)no2)cc1,13,nt,nt,nt,21*,0
C/C(=N/Nc1nc(-c2ccccc2F)nc2ccccc12)c1ccccc1O,23,-7,-9,-3,7,74*
COc1ccccc1CNS(=O)(=O)c1ccc(-n2cccn2)cc1,-2,-9,-4,9,1,1
Fc1ccc(-c2nc3nc4ccccc4nc3n2Cc2ccco2)cc1,i,-2,-2,-9,17*,-14
COc1ccc(C(=O)C(/C=N/O)=N/Nc2ccc(F)cc2)cc1,13,-1,-8,-3,-1,-11
COc1ccc(CNC(=O)CN2CCC(NC(=O)c3cccc(OC)c3)CC2)cc1,7,nt,nt,nt,nt,2
O=C(O)c1ccc2c(c1)C1C=CCC1C(c1cc3c(cc1Br)OCO3)N2 (centres undefined),8,-7,-5,-1,2,14
CCc1ccc(NC(=O)c2noc3c2CCCCC3)cc1,13,-7,4,-19,3,-2
COC(=O)CC1OCC=C2CN3CCC45C6=CC(=O)C(=O)C([N+](=O)[O-])=C6NC4C1C2CC35 (centres undefined),110*,nt,nt,nt,nt,2
CC(=O)CCC(=O)CNC(=O)CC[C@H]1O[C@@H](n2ccc(=O)[nH]c2=O)[C@H](O)[C@@H]1O,19,nt,nt,nt,nt,-1
CC(=O)c1cccc(NC(=O)COc2ccccc2)c1,4,-30,-8,-4,1,-2
Cc1ccccc1NC(=O)C(=O)Nc1ccccc1C,11,30,80*,9,4,0
SMILES,SENP8 block-1,SENP6 inh,SENP7 inh,SENP8 block-2,HSP90 refold inh,SENP1 FRET inh
O=C(O)c1ccc(N/N=C/C=C/c2ccccc2)cc1,-216,98*,92*,95*,7,-32
Cc1cc(O)c(C=O)c2c1C(=O)Oc1c(CO)c(O)c3c(c1O2)C(O)OC3=O (centres undefined),25,-156,-5,5,1,30*
CC[C@@]1(c2ccccc2)C(=O)N(C(=O)OC)N1C(=O)OC,20,-33,10,-9,-5,0
O=C(CN1CCOCC1)Nc1ccc(NC(=O)c2ccccc2F)cc1,5,-12,-4,9,0,2
CSc1ccc(CN2CCC(C)(Oc3ccc(F)cc3)C2)cc1 (centres undefined),22,nt,nt,nt,nt,-1
CCN(CC)Cc1cc(O)c(CN(CC)CC)cc1O,24,nt,nt,nt,0,46*
N=C(N)c1ccc(/C=C/c2ccc(C(=N)N)cc2O)cc1,-440,0,3,-4,4,55*
CC(=O)N1CCN(c2ccc([N+](=O)[O-])c(NCC3CCCO3)c2)CC1 (centres undefined),36,2,7,-1,-1,2
Cc1cc(C)c2nc(NNC(=O)c3cc(=O)c4ccccc4o3)sc2c1,4,79*,2,63*,15,9
FC(F)(F)c1ccc(Cl)c(Nc2nnc(-c3ccncc3)s2)c1,-338,nt,nt,nt,nt,2
Cc1oc(-c2ccccc2Cl)nc1CS(=O)CC(=O)NCc1ccc2c(c1)OCO2 (centres undefined),11,9,-2,0,-5,2
Oc1ccccc1CNc1cccc2cccnc12,22,91*,66*,79*,3,-11
O=C(CCN1CCN(c2ccccc2)CC1)N/N=C/c1ccc(O)c(O)c1O,62*,nt,nt,nt,1,7
Cc1ccc(F)c(NC(=O)/C(C#N)=C(\O)c2ccc(C(C)(C)C)cc2)c1,13,22,5,53*,-1,1
O=C(Cc1c(F)cccc1Cl)NNC(=O)c1cccs1,-12,0,11,-4,nt,1
Cc1cc(NC(=O)c2cc3cccc([N+](=O)[O-])c3[nH]2)ccc1F,12,73*,77*,61*,-1,2
COc1ccc(-c2ccc3c(c2)S(=O)(=O)c2cccc(C(=O)N4CCN(c5c(Cl)cncc5Cl)CC4)c2C3=O)cc1OC,-11,-5,-1,5,nt,51*
O=[N+]([O-])c1ccc2c(c1Nc1ccccc1)=NC1(CCCCC1)N=2,45*,12,7,-4,0,4
COc1ccc(OC)c(NC(=O)CN2C(=O)C(C)N(c3ccc(C)cc3)C2=O)c1 (centres undefined),10,-4,-6,-11,nt,2
N/C(=N\OC(=O)c1ccccc1)c1ccncc1,1,47,36,21,2,1
CC1=NN(c2ccccc2)C(=O)/C1=C\c1cc(C)n(-c2ccccc2)c1C,46*,6,7,-7,3,5
C/C(=N\Nc1cccc2cccnc12)c1ccc[nH]1,36,30,57*,75*,8,-9
Cc1cccc2nc(COc3ccc(-c4ccccc4)cc3)cn12,nt,94*,95*,92*,1,nt
CC1(C)CC2(C)CC(=O)C1C(C(=O)O)C2C(=O)O (centres undefined),15,nt,nt,nt,nt,2
OCCCNc1ncnc2c1ncn2[C@H]1CN(Cc2ccc3c(c2)OCO3)C[C@@H](CO)O1,0,nt,nt,nt,nt,2
O=C(CNC(=O)C1CCCCC1)OCC(=O)c1cccc(Cl)c1,14,6,0,0,nt,2
CCOc1ccccc1OCCn1ncc2ccc(OC)c(OC)c2c1=O,-12,-2,-2,-2,-1,3
